TbMetRS inhib = blocks T. brucei methionyl-tRNA synthetase activity; 0.4% of 360,000 active; AID 624268; purified T. brucei MetRS, ATP depletion, Kinase-Glo luminescence; inhibition, % at 11.9 µM;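 active = inhibition above a per-plate cutoff of the control wells' mean inhibition plus 3 SD, cut at about 5.5% in these data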;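 also: 0% = DMSO wells median and 100% = median of wells with control inhibitor compound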
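Measured by: Kinase-Glo luciferase luminescence reporting remaining unconsumed ATP. Material: purified T. brucei MetRS enzyme. Doses: 11.9 µM compound single dose, 0.9% DMSO. Medium: HEPES buffer containing pyrophosphatase, BSA, spermine, DTT. Times: 15 min preincubation, 2 h reaction, all 25 °C. Reagent: methionine, ATP and bulk E. coli tRNA.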
MT1-MMP act inh = blocks activation of human MT1-MMP; 0.061% of 360,000 active; P50281; HT1080 RFP-PRO-GFP cells, GFP/RFP ratio fluorescence, overnight; percent of plate control window, DMSO zero; GFP/RFP ratio change, % at 20 µM;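 active = GFP/RFP ratio change of at least 30% with cell ATP level not reduced by more than half and red fluorescence within 50% of control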
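Compound: 20 µM single dose, 1% DMSO / System: HT1080 RFP-PRO-GFP cells / Controls: DMSO and RFP-L50D-GFP cell wells / Read-out basis: GFP/RFP fluorescence ratio / Schedule: overnight compound exposure at 37 °C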
NPR1 activator = GC-A (human) enzyme activation | P16066 | HEK293 GC-A cells, cGMP TR-FRET, EC30 ANP; 0% at EC30 ANP, 100% saturating ANP | activation, % at 10 µM | 0.14% of 370,000 active | AID 1671463; in the data active = activation above about 40%
A1 inh = inhibitors of the anti-apoptotic protein A1, read as caspase activation. 0.066% of 330,000 active. caspase activation, % (test concentration not listed). MEF A1-2A-BIM cells, Caspase-Glo 3/7 luminescence, 3 h; percent of clofoctol response, vehicle zero;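 active = over half of replicate activation scores above 10%, or exactly half above 10 with the replicate mean above 10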
SKN-1 block = blocks SKN-1 activity in C. elegans; C. elegans VP596 Pgst-4::GFP/RFP ratio, acrylamide-induced, 24 h; inhibition, % at 21.8 µM; 0.49% of 360,000 active; AID 624304;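 active = interference check ratio from 0.5 to 1.5 plus GFP to RFP signal ratio inhibition reaching or exceeding a fixed threshold, cut at about 30% in these data, passing the limit was not always enough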
GC-B act = GC-B (human) receptor activation | 0.11% of 370,000 active | activation, % at 10 µM | HEK293-GC-B cells, CNP EC30, cGMP TR-FRET; 0% at EC30 CNP, 100% saturating CNP;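 active = activation at 10 µM reaching about 35% in either raw or pattern-adjusted values, limit read from the data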
Active calls of the source: *. Most compounds without a hit are left out; they make up all but 1.1% or so of the library.

Screening COc1ccc(NS(=O)(=O)c2cccc(-c3nnc(-c4ccccc4)o3)c2)cc1 returned TbMetRS inhib -0.6, MT1-MMP act inh -0.6, NPR1 activator -7.6, A1 inh -0.2, SKN-1 block 34.0* and GC-B act -3.1.
Screening COc1ccccc1/C=C/C(=O)OCC(=O)c1c[nH]c2ccccc12 returned TbMetRS inhib 0.1, MT1-MMP act inh 0.7, NPR1 activator 6.0, A1 inh 0.1, SKN-1 block -10.4 and GC-B act 1.2.
`COCOCCn1cc(CN2CCS(=O)(=O)N(Cc3ccc(-c4cccc(N(C)C)c4)cc3)C(C(C)C)C2=O)nn1` (stereo not drawn) gave TbMetRS inhib -0.8, MT1-MMP act inh 2.6, NPR1 activator 0.0, SKN-1 block 35.7* and GC-B act 2.2.
CC(C)CNC(=O)CC1Oc2ccccc2NC1=O (stereo not drawn) was read as NPR1 activator 0.9 and GC-B act 9.6.
COc1cc(N=c2ssnc2Cl)cc(OC)c1 was read as TbMetRS inhib -0.3, MT1-MMP act inh -10.2, NPR1 activator 10.6, A1 inh -0.4, SKN-1 block 15.2 and GC-B act 8.9.
`CCOC(=O)COc1c(Br)cc(C2NC(=O)NC(C)=C2C(C)=O)cc1OC` (stereo not drawn) gave TbMetRS inhib -0.9, MT1-MMP act inh -2.3, NPR1 activator 1.2, A1 inh -0.2, SKN-1 block 8.4 and GC-B act 0.9.
Screening CCN(C(=O)COC(=O)c1cc(-c2cccc3ccccc23)nc2ccccc12)C1CCS(=O)(=O)C1 (stereo not drawn) returned TbMetRS inhib -0.6, MT1-MMP act inh -5.2, NPR1 activator -2.5, A1 inh 0.4, SKN-1 block 39.5* and GC-B act -6.4.
For O=C(CN1C(=O)CCSc2ccccc21)Nc1ccc(F)cc1F the results were NPR1 activator 2.1 and GC-B act 5.6.
Screening Cc1cc(-c2csc(NC(=O)c3ccc(=O)[nH]c3)n2)c(C)n1Cc1ccco1 returned TbMetRS inhib 0.8, MT1-MMP act inh -1.5, NPR1 activator -17.2, A1 inh 0.2, SKN-1 block -5.6 and GC-B act -0.5.
Screening CNC(=O)c1sc(-c2ccc(Cl)cc2)nc1C returned TbMetRS inhib -1.0, MT1-MMP act inh 2.1, NPR1 activator 46.5*, A1 inh 1.3, SKN-1 block -34.0 and GC-B act 1.1.
`O=C(CSc1nnc(-c2cccnc2)n1-c1ccccc1)c1ccccc1Cl` gave NPR1 activator -4.4 and GC-B act -4.9.
CCC(C(=O)c1ccc(O)cc1)c1ccccc1 (stereo not drawn) was read as TbMetRS inhib -2.2, MT1-MMP act inh -1.0, NPR1 activator 4.2, A1 inh -0.1, SKN-1 block 8.3 and GC-B act 4.3.
Screening CCOc1cccc2sc(N(CCCN(C)C)C(=O)c3ccc(S(=O)(=O)N4CCc5ccccc5C4)cc3)nc12 returned TbMetRS inhib -0.5, MT1-MMP act inh -3.2, NPR1 activator -7.8, A1 inh -0.2, SKN-1 block -11.9 and GC-B act -1.2.
`O=C(NC(c1ccc(-c2ccccc2)cc1)c1cnccn1)C1CCN(Cc2cccs2)CC1` (stereo not drawn) gave TbMetRS inhib -0.3, MT1-MMP act inh 3.2, NPR1 activator 1.6, SKN-1 block 45.6* and GC-B act -5.3.
Screening Clc1ccc2nc(-c3ccc(Br)s3)cn2c1 returned TbMetRS inhib 0.0, MT1-MMP act inh 7.8, NPR1 activator 6.9, A1 inh -4.9, SKN-1 block 70.2* and GC-B act -2.1.
`Clc1cccc(CSc2ncn(-c3ccccc3)n2)c1` gave TbMetRS inhib -1.0, MT1-MMP act inh -1.4, NPR1 activator -3.6, A1 inh 0.3, SKN-1 block 49.2* and GC-B act -1.3.
For CC1CC1C(=O)Nc1nc(-c2ccc(Cl)s2)cs1 (stereo not drawn) the results were TbMetRS inhib -0.9, MT1-MMP act inh 3.7, NPR1 activator 50.5*, A1 inh -0.1, SKN-1 block 30.4 and GC-B act 4.5.
Screening Cc1ccc(NS(=O)(=O)c2c(C)[nH]c(C)c2C(=O)N2CCCC2)cc1 returned TbMetRS inhib -1.1, MT1-MMP act inh -1.1, NPR1 activator 2.6, A1 inh 1.0, SKN-1 block -3.3 and GC-B act 2.2.
`CN1CCc2c(sc3c2C(=O)NC(c2ccccc2)N3)C1` (stereo not drawn) gave TbMetRS inhib -0.3, MT1-MMP act inh -12.2, NPR1 activator 1.1, A1 inh 0.4, SKN-1 block 47.0* and GC-B act -0.8.
For O=C1C(=Cc2cccs2)CCc2ccccc21 the results were NPR1 activator 0.7 and GC-B act -4.3.
CCOC(=O)Cn1ccc(NC(=O)COc2ccc(F)cc2)n1 was read as TbMetRS inhib -0.8, MT1-MMP act inh 1.9, NPR1 activator 16.9, A1 inh 0.0, SKN-1 block -17.8 and GC-B act -1.5.
Screening O=C1CCC(C(=O)OCC(=O)N2N=C3/C(=C/c4ccccc4)CCCC3C2c2ccccc2)N1 (stereo not drawn) returned TbMetRS inhib -0.1, MT1-MMP act inh 0.0, NPR1 activator -9.8, A1 inh -0.3, SKN-1 block 14.4 and GC-B act -4.6.
For Cc1ccc(NC(=O)COc2ccc(Br)cc2CO)cc1S(=O)(=O)N1CCOCC1 the results were TbMetRS inhib 0.0, MT1-MMP act inh 1.8, NPR1 activator 3.3, A1 inh -0.4, SKN-1 block 41.2* and GC-B act 8.6.
Screening Cc1ccc2c(c1)C1CS(=O)(=O)N(CCc3ccccc3)C(=O)N1C2 (stereo not drawn) returned NPR1 activator -1.2 and GC-B act -5.4.
COc1ccc(OCC(O)CNS(=O)(=O)c2ccc(NC(C)=O)cc2)cc1 (stereo not drawn) was read as TbMetRS inhib 0.0, MT1-MMP act inh 0.4, NPR1 activator -1.5, A1 inh 0.3, SKN-1 block 5.7 and GC-B act -2.2.
For CCCCCCNC(=O)C1CSCCS(=O)(=O)N1Cc1ccc(F)cc1 (stereo not drawn) the results were NPR1 activator 0.2 and GC-B act -0.4.
Screening O=C1/C(=C\c2c(NCCOCCO)nc3ccccn3c2=O)SC(=S)N1Cc1ccco1 returned TbMetRS inhib 0.1, MT1-MMP act inh -26.7, NPR1 activator 8.0, A1 inh 9.1*, SKN-1 block 81.4 and GC-B act 1.0.
`COc1cc(NC(=O)c2cccc(C)c2)ccc1NC(=O)c1cc2ccccc2o1` gave TbMetRS inhib 0.8, MT1-MMP act inh -9.4, NPR1 activator -13.5, A1 inh 8.2*, SKN-1 block 7.3 and GC-B act -1.7.

Compound activity from PubChem BioAssay.
